From ChEMBL document CHEMBL3244285, “Hypotensive phospholipids. Some stable analogues of Darmstoff” (J Med Chem, 1978)
Activity calls are given as the source filed them. No cut-off for these calls is given here.

Columns and labels:
[1] = tested on: Rattus norvegicus; assay: Toxicity in awake normotensive rat assessed as decrease in heart rate at 1 mg/100 g, iv measured within 2 mins in presence of beta-adrenergic inhibitor propranolol; format: organism-based; conditions: in vivo
[2] = Stability of the compound in 0.9% sodium chloride solution at 5 degC measured after 24 hrs; format: physicochemical
How it was run: (§1)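 Solution stability was tested by storing drug solutions in 0.9% NaCl at 5 °C. At the stated storage times the stored solutions were given iv to catheterized, unrestrained normotensive rats, and blood pressure and heart-rate responses were re-measured by arterial strain gauge.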

[3] = tested on: Rattus norvegicus; assay: Hypotensive activity in awake normotensive rat assessed as decrease in mean blood pressure at 1 mg/100 g, iv measured within 2 mins in presence of beta-adrenergic inhibitor propranolol; format: functional, organism-based
[4] = tested on: Rattus norvegicus; assay: Toxicity in awake normotensive rat assessed as decrease in heart rate at 1 mg/100 g, iv measured for 10 mins; format: organism-based; conditions: in vivo
How it was run: (§2)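 Chronically catheterized, unrestrained normotensive rats received iv drug in 0.9% NaCl through the venous catheter. Heart rate was followed continuously on chart records from the arterial strain-gauge trace, from the moment of injection for at least 10 min.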

[5] = tested on: Rattus norvegicus; assay: Toxicity in awake normotensive rat assessed as heart rate at 1 mg/100 g, iv measured within 2 mins (reference value: 430 +/- 40/min); format: organism-based; conditions: in vivo
[6] = tested on: Rattus norvegicus; assay: Hypotensive activity in awake normotensive rat assessed as mean blood pressure at 1 mg/100 g, iv measured within 2 mins (reference value: 115 +/- 17 mmHg); format: functional
[7] = tested on: Rattus norvegicus; assay: Hypotensive activity in awake normotensive rat assessed as mean blood pressure at 1 mg/100 g, iv measured within 2 mins (reference value: 125 +/- 16 mmHg); format: functional
[8] = tested on: Rattus norvegicus; assay: Hypotensive activity in awake normotensive rat assessed as mean blood pressure at 2 mg/100 g, iv measured within 2 mins (reference value: 125 mmHg); format: functional
[9] = tested on: Rattus norvegicus; assay: Toxicity in awake normotensive rat assessed as heart rate at 1 mg/100 g, iv measured within 2 mins (reference value: 430 +/- 50/min); format: organism-based; conditions: in vivo
[10] = tested on: Rattus norvegicus; assay: Hypotensive activity in awake normotensive rat assessed as decrease in mean blood pressure at 2 mg/100 g, iv measured within 2 mins in presence of beta-adrenergic inhibitor propranolol; format: functional, organism-based
[11] = tested on: Rattus norvegicus; assay: Toxicity in awake normotensive rat assessed as heart rate at 2 mg/100 g, iv measured within 2 mins (reference value: 420/min); format: organism-based; conditions: in vivo
[12] = Stability of the compound in 0.9% sodium chloride solution at 5 degC measured within 1 hr; format: physicochemical; how it was run: as §1
[13] = tested on: Rattus norvegicus; assay: Toxicity in awake normotensive rat assessed as cardiac arrest at 4 mg/100 g, iv measured within 2 mins; format: organism-based; conditions: in vivo
[14] = species: Rattus norvegicus; assay: Toxicity in spontaneous hypertensive rat model assessed as bradycardia measured after 48 hrs; format: organism-based; conditions: in vivo
[15] = tested on: Rattus norvegicus; assay: Toxicity in awake normotensive rat assessed as decrease in heart rate at 2 mg/100 g, iv measured for 10 mins; format: organism-based; conditions: in vivo; how it was run: as §2
[16] = species: Rattus norvegicus; assay: Hypotensive activity in spontaneous hypertensive rat model measured after 48 hrs; format: functional, organism-based
[17] = tested on: Rattus norvegicus; assay: Toxicity in awake normotensive rat assessed as decrease in heart rate at 2 mg/100 g, iv measured within 2 mins in presence of beta-adrenergic inhibitor propranolol; format: organism-based; conditions: in vivo
[18] = tested on: Rattus norvegicus; assay: Hypotensive activity in awake normotensive rat assessed as mean blood pressure at 1 mg/100 g, iv measured within 2 mins (reference value: 130 +/- 6.9 mmHg); format: functional
[19] = Stability of the compound in 0.9% sodium chloride solution at 5 degC measured after 72 hrs; format: physicochemical; how it was run: as §1
[20] = tested on: Rattus norvegicus; assay: Toxicity in awake normotensive rat assessed as heart rate at 1 mg/100 g, iv measured within 2 mins (reference value: 450 +/- 57/min); format: organism-based; conditions: in vivo

SMILES | Activity [1] | Stability [2] | Activity [3] | Activity [4] | heart rate [5] | Activity [6] | Activity [7] | Activity [8] | heart rate [9] | Activity [10] | heart rate [11] | Stability [12] | Activity [13] | Activity [14] | Activity [15] | Activity [16] | Activity [17] | Activity [18] | Stability [19] | heart rate [20]
CCCCCCCCCCCCCCCC1CCC(COP(=O)([O-])O)O1.[Na+] (stereo unspecified) | Toxic | Stable | Active | Toxic | 350 beats/min | 100 mmHg | – | – | – | – | – | – | – | – | – | – | – | – | – | –
CCCCCCCCCCCCCCCC1OCC(COP(=O)([O-])O)O1.[Na+] (stereo unspecified) | Toxic | – | Active | Toxic | – | – | 100 mmHg | 100 mmHg | 310 beats/min | Active | 250 beats/min | Unstable | Toxic | Toxic | Toxic | Active | Toxic | – | – | –
CCCCCCCCCCCCCCCC1CCC(COP(=O)([O-])O)C1.[Na+] (stereo unspecified) | Toxic | – | Active | Toxic | – | – | – | – | – | – | – | – | – | – | – | – | – | 120 mmHg | Stable | 375 beats/min
